pIC50, pKi: −log10 of the molar value.
Legend:
Jurkat cells = experiment: Proliferation assay, Cell Titer Glo; assay type: cell-based, human; details: 72 h, highest concentrations
In short: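 Jurkat cells at 2 × 10^4 cells/mL were exposed 72 h to compound at final concentrations from 20μM to 600pM. Viability was read by CellTiter-Glo luminescence, and IC50 was fitted by nonlinear regression. Run in triplicate.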

HAP1 cells [1] = experiment: LIVE/DEAD dye staining in HAP1 cells; assay type: cell-based, human; details: HAP1 WT and CDK7-C312S, 72 hours
In short: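 HAP1 WT and CDK7-C312S cells were plated at 500 cells/well and allowed to adhere 24 h before a dilution series of test compound. Cells were analysed at time of dosing and after 72 h. After a 1 h EdU pulse they were stained with LIVE/DEAD Far Red (1:2000), then fixed with 3.7% formaldehyde for 30 min. Mean dye intensity within Hoechst nuclear masks classified cells as live or dead. Technical duplicates, biological triplicate.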

cyclin K- CDK12/13 = details: HAP1 cells, 6 hours
CDK7-cyclin H [2] = experiment: Competitive bioTHZ1 pulldown in HAP1 cells; assay type: cell-based, human; details: for time required for equivalent engagement of CDK7 (>50%): compared with 30 min for YKL-5-124
[3] = test system: CDK7-C312S expressing HAP1 cells; experiment: Growth rate inhibition; assay type: cell-based, human; details: for GRmax in CDK7-C312S cells: HAP1 CDK7-C312S, 72 hours
In short: (§1)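 HAP1 WT or CDK7-C312S cells were seeded at 500 cells/well, adhered 24 h, then treated with a dilution series for 72 h. Live cells were identified by a dead-cell stain and Hoechst nuclear segmentation and counted at dosing and at 72 h. Counts were normalised to same-plate DMSO controls to give growth rate inhibition (GR) values. Technical duplicates in biological triplicate.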

HAP1 cells [4] = experiment: Growth rate inhibition; assay type: cell-based, human; details: for GRmax: HAP1 wild-type, 72 hours
In short: as §1

CDK12/13 = details: ref Zhang et al., 2016; Gao et al., 2018; cited from earlier work
CDK7/Mat1/CycH = CDK7/Mat1/CycH (Homo sapiens, UniProt P50613); experiment: Adapta Eu fixed time point in vitro kinase assay, Km ATP; assay type: biochemical
CDK2/CycA = CDK2/CycA (Homo sapiens, UniProt P24941); experiment: Z'LYTE kinase assay, Km ATP; assay type: biochemical; details: read-out: IC50 CDK2
HAP1 cells [5] = experiment: Cell cycle analysis; assay type: cell-based, human; details: HAP1 WT, 72 hours
In short: (§2)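 HAP1 WT and CDK7-C312S clones were seeded at 500 cells/well and allowed to adhere 24 h, then given a compound dilution series. Cells were analysed at dosing and after 72 h: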

CDK7 [6] = target: CDK7 (Homo sapiens, UniProt P50613); experiment: Radioactive in vitro kinase assay at 1 mM ATP; assay type: biochemical; details: read-out: IC50 for CDK7; ATP concentration of 1mM
CDK7 [7] = experiment: KiNativ profiling in Jurkat cells; assay type: cell-based, human; details: 1μM, 6 hours
In short: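 Jurkat cells were treated 6 h with 1μM compound or DMSO, then sonicated in 50 mM HEPES pH 7.5, 150 mM NaCl, 0.1% Triton X-100 with phosphatase inhibitors. Cleared lysate was labelled 10 min with 20 μM desthiobiotin-ATP acyl-nucleotide probe, denatured, alkylated and trypsin-digested for 1 h at 37°C. Probe-labelled peptides were captured on streptavidin and quantified by mass spectrometry as probe-binding block versus DMSO.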

CDK7-C312S cells = assay type: cell-based, human; details: 500nM, 24 hr
In short: (§3)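 HAP1 WT or CDK7-C312S cells (1×106) were treated 24 h with 500nM or 2μM compound, alone or combined with a 250nM CDK12/13 inhibitor, with DMSO controls. RNA-seq was run in triplicate and genes were called differentially expressed at log2 fold change >1.5. Gene-set overlap between treatments was scored by Jaccard similarity index.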

PARP cleavage = experiment: Western blot for PARP cleavage; assay type: cell-based, human; details: HAP1, all conditions up to 2 μM and 48 hours
CDK7 C312S = assay type: cell-based, Human
In short: (§4)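 HeLa cells stably expressing FLAG-tagged wild-type or C312S CDK7 were treated 6 h with compound or DMSO and lysed. Substrate was 1 μg RPB1 with 25 μM ATP plus 10 μCi 32P-ATP. Read-out was SDS-PAGE and phosphorimaging.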

CDK13 = details: ATP 1mM, at the concentrations tested
CDK7/CycH/Mat1 = CDK7/CycH/Mat1 (Homo sapiens, UniProt P50613); experiment: Covalent inhibition kinetics, peptide substrate mobility shift assay; assay type: biochemical
CDK12 = experiment: Radioactive in vitro kinase assay at 1 mM ATP; assay type: biochemical; details: ATP 1mM, at the concentrations tested
phospho-CDK1(T161) = experiment: Western blot of CDK1 T-loop phosphorylation in HAP1 cells; assay type: cell-based, human; details: for effect on CDK1 T-loop phosphorylation: HAP1 WT, 24 hours, 125 nM to 2 μM YKL-5-124 or 2 μM YKL-5-167
In short: (§5)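 HAP1 WT and CDK7-C312S cells were treated 24 h across a concentration range, or with 2μM over a time course. Cells were lysed 30 min on ice in RIPA (50mM Tris-HCl, 150 mM NaCl, 1% NP-40, 0.5% deoxycholate, 0.1% SDS, pH 7.4) with protease/phosphatase inhibitors and nuclease. Blots were probed for phospho-T161 CDK1, phospho-T160 CDK2 and the total proteins, and detected with infrared-labelled secondaries.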

WT HAP1 cells = experiment: RNA sequencing, differential expression and Jaccard analysis in HAP1 WT cells; assay type: cell-based, human; details: WT HAP1, 500nM, 24 hr, log2 fold change >1.5
In short: as §3

[8] = test system: Pol II CTD S2/S5/S7 phosphorylation; experiment: Western blot of RNA Pol II CTD phosphorylation in HAP1 and Jurkat cells; assay type: cell-based, human; details: up to 2 uM, combination with 250nM THZ531
In short: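 HAP1 WT and CDK7-C312S cells were treated 24 h with compound at the indicated concentrations, alone or with 250nM CDK12/13 inhibitor co-treatment. Lysis was 30 min on ice in RIPA buffer (50mM Tris-HCl, 150 mM NaCl, 1% NP-40, 0.5% deoxycholate, 0.1% SDS, pH 7.4) with protease/phosphatase inhibitors and nuclease. Pol II CTD phospho-serine marks were immunoblotted and detected with infrared-labelled secondary antibodies (1:10,000).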

[9] = test system: HAP1 cells expressing CDK7-C312S; experiment: Cell cycle analysis; assay type: cell-based, human; details: 72 hours
In short: as §2

CDK9/CycT1 = CDK9/CycT1 (Homo sapiens, UniProt P50750); experiment: Adapta Eu kinase assay, Km ATP; assay type: biochemical; details: read-out: IC50 CDK9
[10] = test system: CDK7-cyclin H-MAT1 trimeric complex; experiment: Mass spectrometry analysis of covalent labeling of recombinant CAK complex; assay type: binding; details: recombinant complex incubated 4 hours at 37 °C
In short: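 Recombinant CAK complex (CDK7/cyclin H/MNAT1) was incubated with test compound or DMSO for 4 h at 37 °C and resolved by SDS-PAGE, then analysed by nanoLC/MS. Two unlabeled, non-cysteine CDK7 peptides served for normalization. For CE-MS, treated complex was denatured (0.1% Rapigest final), reduced (10 mM DTT), alkylated (22.5 mM iodoacetamide) and trypsin-digested overnight at 37 °C.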

CDK7 [11] = assay type: cell-based, Human; details: at 10μM, Hela cells treated 6 hours, wild-type CDK7
In short: as §4

CDK2(T160) = experiment: Western blot of CDK2 T-loop phosphorylation in HAP1 cells; assay type: cell-based, human; details: HAP1 WT, 24 hours, 125 nM to 2 μM YKL-5-124 or 2 μM YKL-5-167
In short: as §5

CDK7-cyclin H [12] = experiment: Competitive bioTHZ1 pulldown in Jurkat cells; assay type: cell-based, human; details: Jurkat cells versus HAP1 cells

Sequence of CDK7/CycH/Mat1 (P50613 whole entry): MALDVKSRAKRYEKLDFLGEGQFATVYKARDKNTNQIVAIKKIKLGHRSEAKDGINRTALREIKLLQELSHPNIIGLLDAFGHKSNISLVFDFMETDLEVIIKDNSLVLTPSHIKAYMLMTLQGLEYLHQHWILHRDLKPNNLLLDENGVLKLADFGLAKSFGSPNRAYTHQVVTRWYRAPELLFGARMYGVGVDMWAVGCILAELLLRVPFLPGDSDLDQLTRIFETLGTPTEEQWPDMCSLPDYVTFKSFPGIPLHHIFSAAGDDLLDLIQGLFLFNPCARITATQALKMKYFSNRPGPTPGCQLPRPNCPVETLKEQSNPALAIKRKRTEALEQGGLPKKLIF
Sequence of CDK7/CycH/Mat1 (P51946 whole entry partner): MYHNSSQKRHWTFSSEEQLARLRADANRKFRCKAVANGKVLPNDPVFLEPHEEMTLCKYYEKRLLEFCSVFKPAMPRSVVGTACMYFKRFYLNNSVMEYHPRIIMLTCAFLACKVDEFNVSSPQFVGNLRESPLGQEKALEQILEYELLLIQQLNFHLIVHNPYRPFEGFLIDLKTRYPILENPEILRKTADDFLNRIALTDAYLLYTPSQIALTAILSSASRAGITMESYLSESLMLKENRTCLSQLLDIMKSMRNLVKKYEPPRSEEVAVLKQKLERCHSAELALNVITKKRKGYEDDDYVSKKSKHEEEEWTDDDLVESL
Sequence of CDK7/CycH/Mat1 (P51948 whole entry partner): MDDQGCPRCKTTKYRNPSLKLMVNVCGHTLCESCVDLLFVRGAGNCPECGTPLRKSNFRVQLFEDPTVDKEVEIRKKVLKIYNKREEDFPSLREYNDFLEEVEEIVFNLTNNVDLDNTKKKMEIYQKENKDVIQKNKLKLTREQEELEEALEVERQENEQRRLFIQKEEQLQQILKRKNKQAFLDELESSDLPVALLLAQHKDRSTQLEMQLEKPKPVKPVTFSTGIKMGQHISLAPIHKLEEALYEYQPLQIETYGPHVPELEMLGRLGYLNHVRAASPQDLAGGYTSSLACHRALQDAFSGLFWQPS
Sequence of CDK7/Mat1/CycH (P50613 whole entry): as the sequence (P50613 whole entry) above
Sequence of CDK7/Mat1/CycH (P51946 whole entry partner): as the sequence (P51946 whole entry partner) above
Sequence of CDK7/Mat1/CycH (P51948 whole entry partner): as the sequence (P51948 whole entry partner) above
Sequence of CDK9/CycT1 (P50750 whole entry): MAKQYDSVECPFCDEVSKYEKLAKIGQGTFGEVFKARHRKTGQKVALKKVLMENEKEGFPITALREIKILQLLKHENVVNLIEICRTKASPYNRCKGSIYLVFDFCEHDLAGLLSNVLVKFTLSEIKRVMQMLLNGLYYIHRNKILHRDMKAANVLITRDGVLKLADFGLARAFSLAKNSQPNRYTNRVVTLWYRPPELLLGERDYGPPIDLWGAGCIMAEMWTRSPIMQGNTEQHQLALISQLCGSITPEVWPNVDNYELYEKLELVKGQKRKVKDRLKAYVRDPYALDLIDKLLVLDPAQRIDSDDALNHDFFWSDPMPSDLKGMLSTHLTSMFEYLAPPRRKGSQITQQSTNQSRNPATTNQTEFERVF
Sequence of CDK9/CycT1 (O60563 whole entry partner): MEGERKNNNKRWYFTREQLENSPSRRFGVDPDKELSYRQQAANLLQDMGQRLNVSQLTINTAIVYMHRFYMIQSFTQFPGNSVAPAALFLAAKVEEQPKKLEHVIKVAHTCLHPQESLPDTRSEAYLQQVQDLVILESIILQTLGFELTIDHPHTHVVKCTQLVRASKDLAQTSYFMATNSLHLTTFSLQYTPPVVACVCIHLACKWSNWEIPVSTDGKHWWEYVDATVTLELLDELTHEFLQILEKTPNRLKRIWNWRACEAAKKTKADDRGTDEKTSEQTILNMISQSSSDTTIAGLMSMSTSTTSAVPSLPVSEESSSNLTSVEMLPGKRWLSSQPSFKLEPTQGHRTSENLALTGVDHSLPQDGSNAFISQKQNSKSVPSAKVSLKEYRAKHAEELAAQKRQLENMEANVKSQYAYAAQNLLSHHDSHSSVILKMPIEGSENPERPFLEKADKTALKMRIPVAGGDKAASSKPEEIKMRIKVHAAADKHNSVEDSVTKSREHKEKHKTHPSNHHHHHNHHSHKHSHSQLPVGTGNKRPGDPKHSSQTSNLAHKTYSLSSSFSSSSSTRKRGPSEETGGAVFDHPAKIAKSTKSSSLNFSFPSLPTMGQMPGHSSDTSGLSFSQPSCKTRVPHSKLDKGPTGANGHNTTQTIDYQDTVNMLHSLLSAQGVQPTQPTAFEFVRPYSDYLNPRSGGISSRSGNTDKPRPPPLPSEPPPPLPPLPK
Sequence of CDK7 (Homo sapiens, UniProt P50613) (P50613 2-346): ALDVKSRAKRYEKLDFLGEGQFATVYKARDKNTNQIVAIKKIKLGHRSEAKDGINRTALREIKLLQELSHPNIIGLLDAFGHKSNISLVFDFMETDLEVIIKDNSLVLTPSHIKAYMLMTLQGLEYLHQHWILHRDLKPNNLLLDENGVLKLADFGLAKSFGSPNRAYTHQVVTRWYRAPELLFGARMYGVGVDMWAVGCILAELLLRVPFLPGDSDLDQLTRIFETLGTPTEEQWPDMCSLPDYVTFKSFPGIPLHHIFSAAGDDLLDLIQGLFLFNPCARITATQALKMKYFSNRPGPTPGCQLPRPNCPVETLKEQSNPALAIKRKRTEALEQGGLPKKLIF
Sequence of CDK7 (Homo sapiens, UniProt P50613) (P51946 whole entry partner): as the sequence (P51946 whole entry partner) above
Sequence of CDK7 (Homo sapiens, UniProt P50613) (P51948 whole entry partner): as the sequence (P51948 whole entry partner) above

CN(C)C/C=C/C(=O)Nc1ccc(C(=O)Nc2cccc(Nc3ncc(Cl)c(-c4c[nH]c5ccccc45)n3)c2)cc1 [THZ1, reference compound]
maximal inhibition of proliferation (Jurkat cells): inhibit proliferation to zero
cell death by LIVE/DEAD dye (HAP1 cells [1]): induced substantially more cell death than YKL-5-124
effect on pulldown of cyclin K- CDK12/13 (cyclin K- CDK12/13): bound to both CDK7 and CDK12/13
time required for equivalent engagement of CDK7 (>50%) (CDK7-cyclin H [2]; HAP1 cells): twice as long
GRmax in CDK7-C312S cells [3]: unchanged
GRmax (HAP1 cells [4]): negative

CN(C)C/C=C/C(=O)Nc1ccc(C(=O)N2CCC[C@@H](Nc3ncc(Cl)c(-c4c[nH]c5ccccc45)n3)C2)cc1 [THZ531]
times more potent on CDK12/13 than CDK7 (CDK12/13): approximately 20 times

C=CC(=O)Nc1ccc(C(=O)Nc2n[nH]c3c2CN(C(=O)N[C@H](CN(C)C)c2ccccc2)C3(C)C)cc1 [YKL-5-124, (S)-3-(4-acrylamidobenzamido)-N-(2-(dimethylammo)-1-phenylethyl)-6,6-dimethyl-4,6-dihydropyrrolo[3,4-c]pyrazole-5(1H)-carboxamide]
selectivity for CDK7 than CDK9 and CDK2 (CDK7/Mat1/CycH): 100 fold
pIC50 (CDK7/Mat1/CycH; read-out: IC50 CDK7/Mat1/CycH, fixed time point, Km ATP): 8.01
pIC50 (CDK2/CycA): 5.89
effect on cell cycle distribution (HAP1 cells [5]): dose-dependent increase in G1 and G2/M phase cells and a corresponding loss of S phase cells
maximal inhibition of proliferation (residual, of the original cell count) (Jurkat cells): ≤ 20%
pIC50 (CDK7 [6]): 7.27
CDK7 bound (block of desthiobiotin-ATP probe) (CDK7 [7]): more than 65%
number of differentially expressed genes (CDK7-C312S cells): 583 genes
cell death by LIVE/DEAD dye (HAP1 cells [1]): substantially reduced in CDK7-C312S cells
effect on pulldown of cyclin K- CDK12/13 (cyclin K- CDK12/13): no effect
PARP cleavage / apoptosis (PARP cleavage): apoptosis was not induced
inhibitory activity in the in vitro kinase assay with C312S mutant (CDK7 C312S): abolished the inhibitory activity
inhibition of CDK13 (CDK13): no inhibition
pKi (CDK7/CycH/Mat1; 1 mM ATP, 2-step inactivation model): 8.72
covalently modifies CDK7 times faster than THZ1 (CDK7/CycH/Mat1; ratio of kinact values): approximately 11 times
inhibition of CDK12 (CDK12): no inhibition
time to inhibition of T-loop phosphorylation (phospho-CDK1(T161); HAP1, 2μM): ≤ 12 h
effect on CDK1 T-loop phosphorylation (phospho-CDK1(T161)): inhibited CDK1 T-loop phosphorylation
concentration for reduced CDK1/2 activation (phospho-CDK1(T161); HAP1 and Jurkat cells): exceeding 1 μM
number of differentially expressed genes (WT HAP1 cells): 1452 genes
effect on phosphorylation of S5 and other Pol II CTD serine residues [8]: no effect
reduction of CDK7-cyclin H binding to bioTHZ1 (CDK7-cyclin H [2]; 100 nM, 30 min): > 50%
concentration that blocked pulldown of CDK7-cyclin H (CDK7-cyclin H [2]; HAP1 cells, 6 hours): about 30 nM
lowest concentration with engagement of CDK7 three hours after washout (CDK7-cyclin H [2]; washout after 3-hour treatment): 125 nM
GR50 fold higher in CDK7-C312S than in wild-type cells ([3]; HAP1, 72 hours): at least 150 fold
GRmax in CDK7-C312S cells [3]: too high to be estimated accurately
effect on cell cycle distribution in CDK7-C312S cells [9]: cell cycle distribution was not affected
pIC50 (CDK9/CycT1): 5.52
efficiency of covalent labeling of CDK7 [10]: approximately 99%
concentration at which strong anti-proliferative effects begin (HAP1 cells [4]; HAP1 and Jurkat cells): 100 nM
GRmax (HAP1 cells [4]): zero

CCC(=O)Nc1ccc(C(=O)Nc2n[nH]c3c2CN(C(=O)N[C@H](CN(C)C)c2ccccc2)C3(C)C)cc1 [YKL-5-167, (S)-N-(2-(dimethylamino)-1-phenylethyl)-6,6-dimethyl-3-(4-propionamidobenzamido)-4,6-dihydropyrrolo[3,4-c]pyrazole-5(1H)-carboxamide]
inhibition of phosphorylation of RNA polymerase II substrate (CDK7 [11]): little or no inhibition
effect on cell cycle distribution (HAP1 cells [5]): no effect on cell cycle distribution
effect on CDK2 T-loop phosphorylation (CDK2(T160)): no detectable effect
CDK7 engagement in KiNativ (CDK7 [7]): only weakly engaged
fold higher concentrations required to function as a competitor (CDK7-cyclin H [12]): 10 fold
effect on CDK1 T-loop phosphorylation (phospho-CDK1(T161)): no detectable effect
time required for equivalent engagement of CDK7 (>50%) (CDK7-cyclin H [2]; HAP1 cells): 6 h
fold less effective as a competitor for CDK7-cyclin H (CDK7-cyclin H [2]; relative to YKL-5-124): 100 fold
activity as competitor following washout (CDK7-cyclin H [2]; washout after 3-hour treatment): inactive following washout
